Entries after “also recorded” stand apart in the source; their conditions may differ.

What all share (format): biochemical
Assay [1] deals with T1, human TG2 (Homo sapiens, UniProt P21980).
T1 sequence (P21980 1-687): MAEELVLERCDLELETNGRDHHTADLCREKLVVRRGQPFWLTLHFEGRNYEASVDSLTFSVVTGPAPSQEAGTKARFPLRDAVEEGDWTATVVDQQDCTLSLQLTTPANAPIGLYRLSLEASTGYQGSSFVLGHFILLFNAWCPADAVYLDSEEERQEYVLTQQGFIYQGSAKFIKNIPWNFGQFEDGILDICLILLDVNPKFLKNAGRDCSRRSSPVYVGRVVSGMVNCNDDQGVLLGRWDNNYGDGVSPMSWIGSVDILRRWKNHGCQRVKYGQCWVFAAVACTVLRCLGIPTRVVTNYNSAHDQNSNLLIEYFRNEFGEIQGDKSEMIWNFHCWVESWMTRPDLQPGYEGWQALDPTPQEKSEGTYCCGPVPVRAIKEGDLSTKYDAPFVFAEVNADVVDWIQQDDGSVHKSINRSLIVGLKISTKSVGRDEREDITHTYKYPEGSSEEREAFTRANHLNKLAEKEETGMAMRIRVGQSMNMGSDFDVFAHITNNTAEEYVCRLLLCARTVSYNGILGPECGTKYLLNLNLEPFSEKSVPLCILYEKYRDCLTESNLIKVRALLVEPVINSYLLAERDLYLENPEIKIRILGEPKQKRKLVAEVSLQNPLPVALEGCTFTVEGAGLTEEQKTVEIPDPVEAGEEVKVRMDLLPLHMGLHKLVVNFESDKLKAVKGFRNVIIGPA
In words: preliminary screening of isatins as TG2 inhibitors. In a few lines:
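Coupled GDH assay of TG2-catalysed deamidation of the substrate ZQG, with human TG2 at 0.5 µM. Inhibition by isatin-derived test compounds is read as IC50.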

In assay [2] the target is T1, human TG2. The assay is described as follows: GDH-coupled deamidation assay with Cbz-Gln-Gly. The conditions noted are these: for GDH-coupled assay α (ratio Ki’/Ki): Table 4, [TG2] = 0.5 µM, mixed inhibition model.
Assay [3] concerns the target T1, human TG2. In words: direct fluorometric assay. The conditions noted are these: for partial inhibition activity (in words): fluorometric assay; for Fluorescent assay α (ratio Ki’/Ki): Table 4, [TG2] = 15 nM, mixed inhibition model; for binding character in mixed inhibition model (in words): compounds that did not exhibit partial inhibition. Summed up: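 Direct fluorometric assay following release of 7-hydroxycoumarin from an ester substrate by human TG2 at 15 nM. Ki and Ki' are fitted to a mixed inhibition model, with α = Ki'/Ki. A larger α means more competitive inhibition, α = 1 means simple non-competitive, and α < 1 means increasingly uncompetitive.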

On human TG2 [1], `O=C1Nc2c(F)cc(F)cc2C1=O` [5,7-difluoroisatin] came in with a 50% inhibitory concentration (IC50) of 65 to 450 µM. With `O=C1Nc2ccc(Br)cc2C1=O` [5-bromo], the IC50 against human TG2 [1] was 65 to 450 µM. On the same count and under the same terms, to `O=C1Nc2ccc(Cl)cc2C1=O` [5-chloro] belongs 65 to 450 µM; to `O=C1Nc2ccc(I)cc2C1=O` [5-iodo], 65 to 450 µM. With `Cc1cc(C)c(CN2C(=O)C(=O)c3ccccc32)cc1CN1C(=O)C(=O)c2ccccc21` [Compound 4], the “TG2 inhibitory activity (in words)” value at human TG2 [2] (GDH-coupled assay) was “active”. Same read-out and setting: to `O=C1C(=O)N(CN2C(=O)C(=O)c3ccccc32)c2ccccc21` [Compound 6] belongs “active”. For the compound `O=C1Nc2ccccc2/C1=C1/Nc2ccccc2C1=O` [Compound 7, indirubin], the “TG2 inhibitory activity (in words)” value on human TG2 [2] (GDH-coupled assay) was “inactive”. Consider `O=C1Nc2ccccc2/C1=C1\C(=O)Nc2ccccc21` [Compound 8, isoindigotin], for which, on human TG2 [2] (GDH-coupled assay), the “TG2 inhibitory activity (in words)” value is reported as “promising inhibitors”. Take `CC(=O)/C=C1/C(=O)Nc2ccccc21` [Compound 9]: the “TG2 inhibitory activity (in words)” value on human TG2 [2] (GDH-coupled assay) is on record as “promising inhibitors”. For the compound `CC(=O)/C=C1/C(=O)Nc2cccc(Cl)c21` [Compound 10], the “GDH-coupled assay α (ratio Ki’/Ki)” value at human TG2 [2] is over 100. The same measure, in the same setting: the value for `CC(=O)/C=C1/C(=O)Nc2ccc(Cl)cc21` [Compound 11] was over 100. As for `CC(=O)/C=C1/C(=O)Nc2cc(F)ccc21` [Compound 12], the “GDH-coupled assay α (ratio Ki’/Ki)” value at human TG2 [2] was over 100. Take `O=C1Nc2cccc(Cl)c2/C1=C\C(=O)c1cccnc1` [Compound 16]: on human TG2 [2], the “GDH-coupled assay α (ratio Ki’/Ki)” value is reported as over 100. With `COc1ccncc1C(=O)/C=C1/C(=O)Nc2cccc(Cl)c21` [Compound 19], the “partial inhibition activity (in words)” value at human TG2 [3] is listed as “partial inhibition activity”.

Regarding `O=C1Nc2cccc(Cl)c2/C1=C\C(=O)c1ccccc1` [Compound 20], at human TG2 [2], the “GDH-coupled assay α (ratio Ki’/Ki)” value is over 100. `O=C1Nc2cccc(Cl)c2/C1=C\C(=O)c1ccc(Cl)cc1` [Compound 22]: at human TG2 [3], the “partial inhibition activity (in words)” value was “partial inhibition activity”. Same read-out and setting: to `Nc1ccc(C(=O)/C=C2/C(=O)Nc3cccc(Cl)c32)cc1` [Compound 27] belongs “partial inhibition activity”. In the case of `CN1C(=O)/C(=C/C(=O)c2cccnc2)c2c(Cl)cccc21` [Compound 28], the “GDH-coupled assay α (ratio Ki’/Ki)” value on human TG2 [2] was over 100. `O=C(/C=C1/C(=O)N(Cc2ccccc2)c2cccc(Cl)c21)c1cccnc1` [Compound 33]: at human TG2 [3], the “Fluorescent assay α (ratio Ki’/Ki)” value was found to be 3.6 and the “binding character in mixed inhibition model (in words)” value was “non-competitive binding character”. Besides, the “GDH-coupled assay α (ratio Ki’/Ki)” value at human TG2 [2] turned out to be 1.8. Regarding `O=C1Nc2ccccc2/C1=C\C(=O)c1cccnc1` [Compound 40], at human TG2 [2] (GDH-coupled assay IC50), the “loss in potency relative to compound 16” value is listed as over 20 fold. Further, the “GDH-coupled assay α (ratio Ki’/Ki)” value on human TG2 [2] is on record as over 100. On to `O=C1Nc2cccc(Br)c2/C1=C\C(=O)c1cccnc1` [Compound 41], for which, at human TG2 [3], the “Fluorescent assay α (ratio Ki’/Ki)” value was 2.6 and the “binding character in mixed inhibition model (in words)” value is “non-competitive binding character”. Besides, on human TG2 [2] (GDH-coupled assay), the “TG2 inhibitory activity (in words)” value is “sub-micromolar inhibitor”. Further, the “GDH-coupled assay α (ratio Ki’/Ki)” value at human TG2 [2] is over 100.

Take `O=C1Nc2ccc(Br)cc2/C1=C\C(=O)c1cccnc1` [Compound 43]: on human TG2 [3], the “Fluorescent assay α (ratio Ki’/Ki)” value is on record as 4.4 and the “binding character in mixed inhibition model (in words)” value is given as “non-competitive binding character”. For the same compound, the “GDH-coupled assay α (ratio Ki’/Ki)” value at human TG2 [2] is on record as over 100. Turning to `O=C1Nc2cc(Cl)ccc2/C1=C\C(=O)c1cccnc1` [Compound 46], on human TG2 [2] (GDH-coupled assay), the “TG2 inhibitory activity (in words)” value is given as “nearly as potent as compound 16” and the “mode of inhibition (Lineweaver-Burk analysis)” value was “non-competitive, allosteric mode of action; also recorded: non-competitive inhibitory character”. The “GDH-coupled assay α (ratio Ki’/Ki)” value on human TG2 [2] is 0.86. In the case of `O=C1Nc2cc(Br)ccc2/C1=C\C(=O)c1cccnc1` [Compound 47], at human TG2 [3], the “partial inhibition activity (in words)” value was “partial inhibition activity”. Also, the “TG2 inhibitory activity (in words)” value on human TG2 [2] (GDH-coupled assay) is “nearly as potent as compound 16”. With `O=C1Nc2c(Cl)cccc2/C1=C\C(=O)c1cccnc1` [Compound 48], the “partial inhibition activity (in words)” value at human TG2 [3] is “partial inhibition activity”.

The IC50 is the concentration that inhibits the measured activity by half. Read a low IC50 as greater potency.

The values above are taken from article PMC3081996 (Bioorganic & medicinal chemistry letters, 2010).
